Measured values taken from ChEMBL document CHEMBL3525971 (Drug Metab Dispos, 2011).

Legend:
[1] = Renal clearance in castrated pig at 0.8 mg/kg, administered as intrajejunal dose by UPLC-tandem mass spectrometry; assay type: ADME, organism-based, Sus scrofa, Kidney; set-up: dose 0.8 mg/kg; conditions: male, in vivo
Method in brief: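 Urine collected 0-360 min into a closed bag, weighed and frozen at -20°C. […] Doses: iv 0.2 mg/kg bolus via central vein catheter (n=3), or ij 0.8 mg/kg alone or 20 min after ij ketoconazole 10 mg/kg (n=5). Renal clearance derived from the amount excreted in urine over 0-6 h.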

Sus scrofa [2] = assay: Hepatic clearance in castrated pig at 0.8 mg/kg administered as intrajejunal dose 20 mins after ketoconazole administration by UPLC-tandem mass spectrometry; assay type: ADME, organism-based, Liver; set-up: dose 0.8 mg/kg; conditions: in vivo, other
Method in brief: (§1)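 Portal and hepatic vein plasma measured 0-6 h by UPLC-MS/MS. Extraction ratio derived from portal versus hepatic concentrations or AUCs; CLH then obtained as EH × liver blood flow 52 ml/min/kg × measured blood/plasma ratio.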

[3] = Volume of distribution at steady state in castrated pig at 0.2 mg/kg, iv by UPLC-tandem mass spectrometry; assay type: ADME, organism-based, Sus scrofa; set-up: dose 0.2 mg/kg, route intravenous; conditions: male, in vivo, read-out: Vdss
Method in brief: (§2)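 Femoral plasma assayed over 0-6 h by UPLC-MS/MS. CL calculated as dose/AUCVF,0-6h; Vss calculated as MRT × CL, with MRT = AUMC0-6h/AUC0-6h.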

[4] = Terminal half life in castrated pig plasma withdrawn from femoral vein at 0.8 mg/kg administered as intrajejunal dose 20 mins after ketoconazole administration by UPLC-tandem mass spectrometry; assay type: ADME, organism-based, Sus scrofa; set-up: dose 0.8 mg/kg; conditions: male, read-out: beta t1/2 (converted)
Method in brief: (§3)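 Portal, hepatic and femoral vein plasma sampled over 6 h and assayed by UPLC-MS/MS. Tmax read directly from the profiles. Terminal t1/2 calculated as ln2/λz by non- or compartmental analysis; values below LLOQ after Cmax excluded.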

[5] = Drug excretion in castrated pig urine assessed as unchanged drug level at 0.2 mg/kg, iv measured during 6 hrs sampling by UPLC-tandem mass spectrometry; assay type: ADME, organism-based, Sus scrofa; set-up: dose 0.2 mg/kg, route intravenous; conditions: in vivo
[6] = AUC (0 to 6 hrs) in castrated pig plasma withdrawn from hepatic vein at 0.8 mg/kg administered as intrajejunal dose by UPLC-tandem mass spectrometry; assay type: ADME, organism-based, Sus scrofa; set-up: time < 6 hr, dose 0.8 mg/kg; conditions: male
Method in brief: (§4)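 Where ketoconazole was co-dosed, it was given at 10 mg/kg at the same jejunal site 20 min before. Plasma protein-precipitated with acetonitrile and analysed by UPLC-MS/MS (finasteride-d9). AUC0-6h, Cmax and t1/2 (ln2/λz) were derived by non- or compartmental analysis.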

[7] = Terminal half life in castrated pig plasma withdrawn from femoral vein at 0.8 mg/kg administered as intrajejunal dose by UPLC-tandem mass spectrometry; assay type: ADME, organism-based, Sus scrofa; set-up: dose 0.8 mg/kg; conditions: male, read-out: beta t1/2 (converted); method in brief: as §3
[8] = Biliary excretion in castrated pig assessed as unchanged drug level at 0.8 mg/kg administered as intrajejunal dose measured during 6 hrs sampling by UPLC-tandem mass spectrometry; assay type: ADME, organism-based, Sus scrofa, Bile; set-up: dose 0.8 mg/kg; conditions: in vivo, other
[9] = Ratio of AUC in bile to plasma withdrawn from hepatic vein in castrated pig at 0.2 mg/kg, iv by UPLC-tandem mass spectrometry; assay type: ADME, organism-based, Sus scrofa; set-up: dose 0.2 mg/kg, route intravenous; conditions: male, read-out: Ratio AUC
Method in brief: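 Bile collected 0-6 h and weighed; portal and hepatic vein plasma sampled. Analytes quantified by UPLC-MS/MS (finasteride-d9 internal standard, SRM). Bile AUC divided by plasma AUC for each vein.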

[10] = Cmax in castrated pig plasma withdrawn from femoral vein at 0.8 mg/kg administered as intrajejunal dose 20 mins after ketoconazole administration by UPLC-tandem mass spectrometry; assay type: ADME, organism-based, Sus scrofa; set-up: dose 0.8 mg/kg; conditions: male; method in brief: as §4
[11] = Apparent half-life of the terminal disposition phase in castrated pig plasma withdrawn from hepatic vein at 0.2 mg/kg, iv by UPLC-tandem mass spectrometry; assay type: ADME, organism-based, Sus scrofa; set-up: dose 0.2 mg/kg, route intravenous; conditions: male, read-out: t1/2 lambda z (converted); method in brief: as §4
[12] = Drug excretion in castrated pig urine assessed as omega-hydroxy finasteride metabolite formation by UPLC-tandem mass spectrometry; assay type: ADME, tissue-based, Sus scrofa
[13] = Cmax in castrated pig plasma withdrawn from portal vein at 0.8 mg/kg administered as intrajejunal dose 20 mins after ketoconazole administration by UPLC-tandem mass spectrometry; assay type: ADME, organism-based, Sus scrofa; set-up: dose 0.8 mg/kg; conditions: male; method in brief: as §4
[14] = Ratio of AUC in bile to plasma withdrawn from portal vein in castrated pig at 0.8 mg/kg administered as intrajejunal dose by UPLC-tandem mass spectrometry; assay type: ADME, organism-based, Sus scrofa; set-up: dose 0.8 mg/kg; conditions: male, read-out: Ratio AUC
Method in brief: (§5)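 Bile collected 0-6 h and weighed; portal and hepatic vein plasma sampled. UPLC-MS/MS quantification against finasteride-d9 in SRM mode. Bile/plasma AUC ratio calculated per vein.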

[15] = Cmax in castrated pig plasma withdrawn from femoral vein at 0.8 mg/kg administered as intrajejunal dose by UPLC-tandem mass spectrometry; assay type: ADME, organism-based, Sus scrofa; set-up: dose 0.8 mg/kg; conditions: male; method in brief: as §4
[16] = AUC (0 to 6 hrs) in castrated pig bile at 0.8 mg/kg administered as intrajejunal dose 20 mins after ketoconazole administration by UPLC-tandem mass spectrometry; assay type: ADME, organism-based, Sus scrofa; set-up: time < 6 hr, route […], dose 0.8 mg/kg; conditions: male
[17] = Total plasma clearance in castrated pig at 0.2 mg/kg, iv by UPLC-tandem mass spectrometry; assay type: ADME, organism-based, Sus scrofa; set-up: dose 0.2 mg/kg, route intravenous; conditions: male; method in brief: as §2
[18] = AUC (0 to 6 hrs) in castrated pig plasma withdrawn from portal vein at 0.8 mg/kg administered as intrajejunal dose 20 mins after ketoconazole administration by UPLC-tandem mass spectrometry; assay type: ADME, organism-based, Sus scrofa; set-up: time < 6 hr, dose 0.8 mg/kg; conditions: male; method in brief: as §4
[19] = Oral absorption in human; assay type: ADME, organism-based; conditions: in vivo
[20] = Cmax in castrated pig plasma withdrawn from portal vein at 0.8 mg/kg administered as intrajejunal dose by UPLC-tandem mass spectrometry; assay type: ADME, organism-based, Sus scrofa; set-up: dose 0.8 mg/kg; conditions: male; method in brief: as §4
[21] = AUC (0 to 6 hrs) in castrated pig plasma withdrawn from femoral vein at 0.8 mg/kg administered as intrajejunal dose 20 mins after ketoconazole administration by UPLC-tandem mass spectrometry; assay type: ADME, organism-based, Sus scrofa; set-up: time < 6 hr, dose 0.8 mg/kg; conditions: male; method in brief: as §4
[22] = Drug excretion in castrated pig urine assessed as fraction of the dose excreted at 0.8 mg/kg administered as intrajejunal dose measured during 6 hrs sampling by UPLC-tandem mass spectrometry; assay type: ADME, organism-based, Sus scrofa; set-up: dose 0.8 mg/kg; conditions: male, read-out: Drug excretion
Plasma = assay: Drug metabolism in castrated pig plasma withdrawn from hepatic vein assessed as omega-hydroxy finasteride metabolite formation by UPLC-tandem mass spectrometry; assay type: ADME, cell-free, Sus scrofa
Method in brief: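 Plasma sampled 0-6 h from portal, hepatic and femoral veins. Analysed by acetonitrile precipitation with finasteride-d9 internal standard, then UPLC-MS/MS in SRM mode, m/z 389.41 → 271.94 for the ω-hydroxy metabolite.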

[23] = AUC (0 to 6 hrs) in castrated pig plasma withdrawn from femoral vein at 0.2 mg/kg, iv by UPLC-tandem mass spectrometry; assay type: ADME, organism-based, Sus scrofa; set-up: time < 6 hr, dose 0.2 mg/kg, route intravenous; conditions: male; method in brief: as §4
[24] = Tmax in castrated pig plasma withdrawn from hepatic vein at 0.8 mg/kg administered as intrajejunal dose 20 mins after ketoconazole administration by UPLC-tandem mass spectrometry; assay type: ADME, organism-based, Sus scrofa; set-up: dose 0.8 mg/kg; conditions: male; method in brief: as §3
[25] = Terminal half life in castrated pig plasma withdrawn from hepatic vein at 0.8 mg/kg administered as intrajejunal dose 20 mins after ketoconazole administration by UPLC-tandem mass spectrometry; assay type: ADME, organism-based, Sus scrofa; set-up: dose 0.8 mg/kg; conditions: male, read-out: beta t1/2 (converted); method in brief: as §3
[26] = Apparent biliary clearance in castrated pig at 0.8 mg/kg administered as intrajejunal dose 20 mins after ketoconazole administration by UPLC-tandem mass spectrometry; assay type: ADME, organism-based, Sus scrofa, Bile; set-up: dose 0.8 mg/kg; conditions: in vivo, other
[27] = Apparent half-life of the terminal disposition phase in castrated pig plasma withdrawn from portal vein at 0.2 mg/kg, iv by UPLC-tandem mass spectrometry; assay type: ADME, organism-based, Sus scrofa; set-up: dose 0.2 mg/kg, route intravenous; conditions: male, read-out: t1/2 lambda z (converted); method in brief: as §4
Sus scrofa [28] = assay: Hepatic clearance in castrated pig at 0.8 mg/kg, administered as intrajejunal dose by UPLC-tandem mass spectrometry; assay type: ADME, organism-based, Liver; set-up: dose 0.8 mg/kg; conditions: in vivo, other; method in brief: as §1
[29] = Ratio of AUC in bile to plasma withdrawn from hepatic vein in castrated pig at 0.8 mg/kg administered as intrajejunal dose by UPLC-tandem mass spectrometry; assay type: ADME, organism-based, Sus scrofa; set-up: dose 0.8 mg/kg; conditions: male, read-out: Ratio AUC; method in brief: as §5
[30] = Apparent biliary clearance in castrated pig at 0.2 mg/kg, iv by UPLC-tandem mass spectrometry; assay type: ADME, organism-based, Sus scrofa, Bile; set-up: dose 0.2 mg/kg, route intravenous; conditions: in vivo

CL renal [1]: 0.005 mL/min/kg | CLH (Sus scrofa [2]): 18 mL/min/kg | Vd [3]: 0.99 L/kg | half-life [4]: 4 h | AUC(0-t) at 6 h [6]: 1.6 µM·h | half-life [7]: 1.6 h | Kp [9]: 7 | Cmax [10]: 1200 nM | half-life [11]: 3.1 h | Drug excretion [12]: metabolite_not_detected | Cmax [13]: 3100 nM | Kp [14]: 0.9 | Cmax [15]: 600 nM | AUC(0-t) at 6 h [16]: 4.2 µM·h | clearance [17]: 7 mL/min/kg | AUC(0-t) at 6 h [18]: 6.3 µM·h | Fa [19]: > 85% | Cmax [20]: 2600 nM | AUC(0-t) at 6 h [21]: 4.4 µM·h | dose excreted at 6 h [22]: 0.02% | Drug metabolism (Plasma): metabolite_not_detected | AUC(0-t) at 6 h [23]: 1.2 µM·h | Tmax [24]: 1 h | half-life [25]: 3.6 h | CL(app) [26]: 0.01 mL/min/kg | half-life [27]: 2.6 h | CLH (Sus scrofa [28]): 25 mL/min/kg | Kp [29]: 14 | CL(app) [30]: 0.014 mL/min/kg
Compound: CC(C)(C)NC(=O)[C@H]1CC[C@H]2[C@@H]3CC[C@H]4NC(=O)C=C[C@]4(C)[C@H]3CC[C@]12C [FINASTERIDE]
Ae [5]: 0.02 µmol | Ae [8]: 0.03 µmol
